Experimental data published in article PMC6092455 (International Journal for Parasitology: Drugs and Drug …, 2018).
Entries after “also recorded” stand apart in the source; their conditions may differ.

Columns and labels:
[1] = target: T1, B. divergens proteasome β5 subunit (chymotrypsin-like activity) (Babesia divergens, UniProt A0AAD9GDK3); experiment: Suc-LLVY-AMC proteasome activity assay with B. divergens crude cell lysates; assay type: biochemical; settings: for inhibition at 1 µM: read-out: Reduction of Suc-LLVY-AMC measured activity
T1 sequence (A0AAD9GDK3 69-280): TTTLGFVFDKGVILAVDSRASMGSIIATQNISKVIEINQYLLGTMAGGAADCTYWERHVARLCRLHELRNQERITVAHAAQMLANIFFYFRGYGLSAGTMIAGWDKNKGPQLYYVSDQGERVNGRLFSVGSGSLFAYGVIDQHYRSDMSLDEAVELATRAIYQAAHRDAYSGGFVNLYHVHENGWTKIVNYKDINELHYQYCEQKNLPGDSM
How it was run: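 Crude lysate made from B. divergens-infected RBCs (~15% parasitemia): saponin lysis, PBS washes, sonication in 20 mM HEPES pH 8.0, 1 µM E64, 0.03% SDS, 1 mM ATP; pooled from 10 cultures. Lysate pre-incubated 30 min at 37 °C with 1 µM test compound. Then 10 µM Suc-LLVY-AMC added; fluorescence 360/465 nm read every 1 min for 1 h at 37 °C. Run in triplicate.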

[2] = tested on: HeLa cells; experiment: Cell toxicity assay, HeLa cells; assay type: cell-based, human; settings: for IC50: Homo sapiens, HeLa, 48 h, read-out: IC50 values, HeLa cells, 48 h, AlamarBlue
[3] = tested on: B. microti proteasome (chymotrypsin-like activity); experiment: Suc-LLVY-AMC activity assay on B. microti lysates from treated mice; assay type: in vivo, Babesia microti; settings: mice treated 0.75 mg/kg on 5 and 6 DPI, pooled blood collected 7 DPI
[4] = tested on: PMJ2R mouse macrophages; experiment: Cell viability assay, PMJ2R mouse macrophages; assay type: cell-based; settings: 200 nM, 48 h
How it was run: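 PMJ2R macrophages grown in RPMI 1640 with gentamicin, amphotericin B and 10% heat-inactivated FCS. Serially diluted test compound added to cultures, with 0.004% DMSO in medium as control. Medium changed every 12 h; 48 h at 37 °C, 5% CO₂. Calcein AM (live) and ethidium homodimer III (dead) staining, counted by flow cytometry. Triplicate cultures; mean ± SD; unpaired t-test.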

[5] = tested on: B. microti; experiment: Treatment of B. microti infected mice; assay type: in vivo, Babesia microti
How it was run: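 Six female BALB/c mice (~20 g) infected i.p. with 150 µl B. microti-infected blood (50% parasitemia, ~800 × 10⁶ infected RBCs). Dosed i.p. daily from 1 to 7 DPI with test compound at 0.75 mg/kg in PBS or with vehicle (150 µl; three mice each). Activity and appearance observed. Parasitemia counted daily to 15 DPI on tail-snip thin smears. AUC (Riemann sums), Cmax and Tmax compared by t-test.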

[6] = tested on: B. microti; experiment: Parasitemia in B. microti infected mice treated on 5 and 6 DPI; assay type: in vivo, Babesia microti; settings: BALB/c mice, 0.75 mg/kg i.p. on 5 and 6 DPI
How it was run: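 Eight female BALB/c mice infected i.p. with B. microti-infected blood (150 µl, 50% parasitemia, ~800 × 10⁶ infected RBCs). Test compound at 0.75 mg/kg in PBS, or vehicle, given i.p. on 5 and 6 DPI (four mice per group). Parasitemia read as percent from thin blood smears taken by tail snip; blood collected on 7 DPI.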

[7] = rats; ref Yang et al., 2011; cited from earlier work
[8] = tested on: B. microti; experiment: Pre-treatment of B. microti infected red blood cells prior to mouse infection; assay type: in vivo, Babesia microti; settings: infected blood pre-treated with 400 nM for 1 h
How it was run: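 Infected blood pooled from three B. microti-infected mice (50% parasitemia). Exposed to test compound at 400 nM final, or to matching DMSO, for 1 h at 37 °C, 5% CO₂. Then injected i.p. (150 µl, 800 × 10⁶ infected RBCs) into three treated and three control BALB/c mice. Parasitemia counted daily for 8 DPI on Diff-Quik thin smears; Cmax and Tmax calculated in R.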

[9] = BALB/c mice, 0.75 mg/kg i.p. daily 1-7 DPI

## CC(C)C[C@H](NC(=O)[C@H](Cc1ccccc1)NC(=O)c1cnccn1)B(O)O [Bortezomib, bortezomib]
[1]
  inhibition at 1 µM: 96%
[2]
  IC50: 7 ± 1 nM

## CC(C)C[C@H](NC(=O)[C@H](CCc1ccccc1)NC(=O)CN1CCOCC1)C(=O)N[C@@H](Cc1ccccc1)C(=O)N[C@@H](CC(C)C)C(=O)[C@@]1(C)CO1 [Carfilzomib]
[3]
  Reduction of Suc-LLVY-AMC activity in B. microti lysates compared to untreated control: 33%
[4]
  Toxicity to PMJ2R macrophages: did not show any toxicity; also recorded: did not affect cell viability
[4]; medium changed every 12 h
  Survival rate of PMJ2R cells: 71.1%
[5]; [9]
  Adverse effects on spontaneous activity and physical appearance of mice: no adverse effects
  Peak parasitemia levels and area under curve (AUC) compared to PBS: significantly reduced
[5]; BALB/c mice, 0.75 mg/kg i.p. daily 1-7 DPI (data not shown)
  Microscopic appearance of non-parasited RBCs: did not change
[5]; daily intra-peritoneal treatment of infected mice
  Parasitemia on 5, 6 and 7 DPI compared to untreated control: lower parasitemia
[1]; 1 μM inhibitor, pilot experiments (data not shown)
  Reduction of Suc-LLVY-AMC measured activity: completely inhibiting this activity
[1]
  inhibition at 1 µM: > 90%
[6]; 5 DPI
  Parasite load (parasitemia, mean) at 5 DPI: 47.4 ± 6.3%
[6]; 7 DPI
  Parasite load (parasitemia, mean) at 7 DPI: 41.5 ± 2.9%
[7]
  Plasma clearance: 195 to 319 mL/min/kg
  Terminal half-life: 5 to 20 min
  Tissue distribution: rapid and wide tissue distribution
[8]
  Reduction of Cmax (parasitemia) on Tmax (7 DPI) compared to control group: 31.2%
[2]
  IC50: 59 ± 36 nM
[2]; ratio of IC50 values HeLa / B. divergens ex vivo culture
  Fold more potent against B. divergens compared to HeLa: 2–3.5 fold
